Laboratory results published in ChEMBL document CHEMBL1944509, “Methyl-monofluorination of ibuprofen selectively increases its inhibitory activity toward cyclooxygenase-1 leading to enhanced analgesic activity and reduced gastric damage in vivo” (Bioorg Med Chem Lett, 2011).
Calls of active or inactive are those of the source. No cut-off for these calls is given here.

Tests used:
Nucleic Acid [1] = test: Ratio of drug level in brain to plasma in ICR mouse at 10 mg/kg, po after 1 hr by HPLC/MS/MS analysis; type: ADME, organism-based; parameters: dose 10 mg/kg, route oral
Nucleic Acid [2] = test: Ratio of drug level in brain to plasma in ICR mouse at 5 mg/kg, iv after 0.083 hrs by HPLC/MS/MS analysis; type: ADME, organism-based; parameters: dose 5 mg/kg, route intravenous
[3] = Plasma concentration in ICR mouse at 10 mg/kg, po after 4 hrs by HPLC/MS/MS analysis; type: ADME, organism-based; parameters: dose 10 mg/kg, route oral
[4] = Plasma concentration in ICR mouse at 5 mg/kg, iv after 0.25 hrs by HPLC/MS/MS analysis; type: ADME, organism-based; parameters: dose 5 mg/kg, route intravenous
[5] = Plasma concentration in ICR mouse at 5 mg/kg, iv after 1 hr by HPLC/MS/MS analysis; type: ADME, organism-based; parameters: dose 5 mg/kg, route intravenous
[6] = Drug level in ICR mouse brain at 10 mg/kg, po after 0.5 hrs by HPLC/MS/MS analysis; type: ADME, organism-based; parameters: dose 10 mg/kg, route oral; conditions: read-out: Drug uptake
[7] = Plasma concentration in ICR mouse at 10 mg/kg, po after 1 hr by HPLC/MS/MS analysis; type: ADME, organism-based; parameters: dose 10 mg/kg, route oral
Nucleic Acid [8] = test: Ratio of drug level in brain to plasma in ICR mouse at 5 mg/kg, iv after 0.25 hrs by HPLC/MS/MS analysis; type: ADME, organism-based; parameters: dose 5 mg/kg, route intravenous
[9] = Cmax in ICR mouse at 10 mg/kg, po; type: ADME, organism-based; parameters: dose 10 mg/kg, route oral; conditions: in vivo
How it was run: (§1)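 ICR mice given drug intravenously at 5 mg/kg or orally at 10 mg/kg. Parameters are taken from the plasma concentration–time profile: AUC(0–t), AUC(0–∞), MRT, Cmax and bioavailability.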

[10] = Plasma concentration in ICR mouse at 5 mg/kg, iv after 4 hrs by HPLC/MS/MS analysis; type: ADME, organism-based; parameters: dose 5 mg/kg, route intravenous
[11] = Drug level in ICR mouse brain at 10 mg/kg, po after 0.25 hrs by HPLC/MS/MS analysis; type: ADME, organism-based; parameters: dose 10 mg/kg, route oral; conditions: read-out: Drug uptake
[12] = Drug level in ICR mouse brain at 10 mg/kg, po after 2 hrs by HPLC/MS/MS analysis; type: ADME, organism-based; parameters: dose 10 mg/kg, route oral; conditions: read-out: Drug uptake
[13] = Plasma concentration in ICR mouse at 5 mg/kg, iv after 2 hrs by HPLC/MS/MS analysis; type: ADME, organism-based; parameters: dose 5 mg/kg, route intravenous
[14] = Drug level in ICR mouse brain at 10 mg/kg, po after 0.083 hrs by HPLC/MS/MS analysis; type: ADME, organism-based; parameters: dose 10 mg/kg, route oral; conditions: read-out: Drug uptake
[15] = Drug level in ICR mouse brain at 5 mg/kg, iv after 2 hrs by HPLC/MS/MS analysis; type: ADME, organism-based; parameters: dose 5 mg/kg, route intravenous; conditions: read-out: Drug uptake
[16] = Plasma concentration in ICR mouse at 5 mg/kg, iv after 6 hrs by HPLC/MS/MS analysis; type: ADME, organism-based; parameters: dose 5 mg/kg, route intravenous
[17] = Plasma concentration in ICR mouse at 5 mg/kg, iv after 0.5 hrs by HPLC/MS/MS analysis; type: ADME, organism-based; parameters: dose 5 mg/kg, route intravenous
[18] = AUC (0 to t) in ICR mouse at 10 mg/kg, po; type: ADME, organism-based; parameters: dose 10 mg/kg, route oral; conditions: plasma; how it was run: as §1
[19] = Drug level in ICR mouse brain at 5 mg/kg, iv after 0.083 hrs by HPLC/MS/MS analysis; type: ADME, organism-based; parameters: dose 5 mg/kg, route intravenous; conditions: read-out: Drug uptake
[20] = Mean residence time (0 to infinity) in ICR mouse at 10 mg/kg, po; type: ADME, organism-based; parameters: dose 10 mg/kg, route oral; conditions: in vivo; how it was run: as §1
[21] = Tmax in ICR mouse at 10 mg/kg, po; type: ADME, organism-based; parameters: dose 10 mg/kg, route oral; conditions: in vivo
[22] = Oral bioavailability ICR mouse at 10 mg/kg; type: ADME, organism-based; conditions: in vivo; how it was run: as §1
[23] = Plasma concentration in ICR mouse at 5 mg/kg, iv after 0.083 hrs by HPLC/MS/MS analysis; type: ADME, organism-based; parameters: dose 5 mg/kg, route intravenous
[24] = Plasma concentration in ICR mouse at 10 mg/kg, po after 0.25 hrs by HPLC/MS/MS analysis; type: ADME, organism-based; parameters: dose 10 mg/kg, route oral
Nucleic Acid [25] = test: Ratio of drug level in brain to plasma in ICR mouse at 10 mg/kg, po after 0.5 hrs by HPLC/MS/MS analysis; type: ADME, organism-based; parameters: dose 10 mg/kg, route oral
[26] = Mean residence time (0 to infinity) in ICR mouse at 5 mg/kg, iv; type: ADME, organism-based; parameters: dose 5 mg/kg, route intravenous; conditions: in vivo; how it was run: as §1
[27] = AUC (0 to infinity) in ICR mouse at 5 mg/kg, iv; type: ADME, organism-based; parameters: time infinity, dose 5 mg/kg, route intravenous; conditions: plasma; how it was run: as §1
Rattus norvegicus [28] = test: Antiinflammatory activity in Wistar albino rat assessed as inhibition of carrageenan-induced paw edema at 30 mg/kg intragastrically administered 1 hr before carrageenan challenge measured after 1 to 24 hrs post carrageenan challenge by plethysmometer; type: functional, organism-based
How it was run: (§2)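 Male Wistar albino rats, 140–160 g, eight per group, dosed i.g. as a suspension in 0.5% CMC; controls get 0.5% CMC only. 1 h later, 0.1 ml of 0.1% carrageenan in 0.9% NaCl is injected into the sub-plantar region of the right hind paw. Paw volume is read by plethysmometer hourly to 6 h and at 24 h. Inhibition (%) = (Vc − Vt)/Vc × 100 on mean volume increase; mean ± SEM.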

Rattus norvegicus [29] = test: Antiinflammatory activity in Wistar albino rat assessed as inhibition of carrageenan-induced paw edema at 33.6 mg/kg, ig administered 1 hr before carrageenan challenge measured after 1 to 24 hrs post carrageenan challenge by plethysmometer; type: functional, organism-based; how it was run: as §2
[30] = Plasma concentration in ICR mouse at 5 mg/kg, iv after 8 hrs by HPLC/MS/MS analysis; type: ADME, organism-based; parameters: dose 5 mg/kg, route intravenous
[31] = Drug level in ICR mouse brain at 5 mg/kg, iv after 0.25 hrs by HPLC/MS/MS analysis; type: ADME, organism-based; parameters: dose 5 mg/kg, route intravenous; conditions: read-out: Drug uptake
[32] = AUC (0 to t) in ICR mouse at 5 mg/kg, iv; type: ADME, organism-based; parameters: dose 5 mg/kg, route intravenous; conditions: plasma; how it was run: as §1
[33] = Tmax in ICR mouse at 5 mg/kg, iv; type: ADME, organism-based; parameters: dose 5 mg/kg, route intravenous; conditions: in vivo
[34] = Cmax in ICR mouse at 5 mg/kg, iv; type: ADME, organism-based; parameters: dose 5 mg/kg, route intravenous; conditions: in vivo; how it was run: as §1
Nucleic Acid [35] = test: Ratio of drug level in brain to plasma in ICR mouse at 5 mg/kg, iv after 2 hrs by HPLC/MS/MS analysis; type: ADME, organism-based; parameters: dose 5 mg/kg, route intravenous
[36] = Drug level in ICR mouse brain at 5 mg/kg, iv after 1 hr by HPLC/MS/MS analysis; type: ADME, organism-based; parameters: dose 5 mg/kg, route intravenous; conditions: read-out: Drug uptake
Nucleic Acid [37] = test: Ratio of drug level in brain to plasma in ICR mouse at 10 mg/kg, po after 0.25 hrs by HPLC/MS/MS analysis; type: ADME, organism-based; parameters: dose 10 mg/kg, route oral
Nucleic Acid [38] = test: Ratio of drug level in brain to plasma in ICR mouse at 5 mg/kg, iv after 0.5 hrs by HPLC/MS/MS analysis; type: ADME, organism-based; parameters: dose 5 mg/kg, route intravenous
[39] = Drug level in ICR mouse brain at 5 mg/kg, iv after 0.5 hrs by HPLC/MS/MS analysis; type: ADME, organism-based; parameters: dose 5 mg/kg, route intravenous; conditions: read-out: Drug uptake
[40] = AUC (0 to infinity) in ICR mouse at 10 mg/kg, po; type: ADME, organism-based; parameters: time infinity, dose 10 mg/kg, route oral; conditions: plasma; how it was run: as §1
[41] = Drug level in ICR mouse brain at 10 mg/kg, po after 4 hrs by HPLC/MS/MS analysis; type: ADME, organism-based; parameters: dose 10 mg/kg, route oral; conditions: read-out: Drug uptake
[42] = Plasma concentration in ICR mouse at 10 mg/kg, po after 8 hrs by HPLC/MS/MS analysis; type: ADME, organism-based; parameters: dose 10 mg/kg, route oral
[43] = Plasma concentration in ICR mouse at 10 mg/kg, po after 0.5 hrs by HPLC/MS/MS analysis; type: ADME, organism-based; parameters: dose 10 mg/kg, route oral
[44] = Plasma concentration in ICR mouse at 10 mg/kg, po after 0.083 hrs by HPLC/MS/MS analysis; type: ADME, organism-based; parameters: dose 10 mg/kg, route oral
[45] = Plasma concentration in ICR mouse at 10 mg/kg, po after 6 hrs by HPLC/MS/MS analysis; type: ADME, organism-based; parameters: dose 10 mg/kg, route oral

## CC(C)Cc1ccc([C@H](CF)C(=O)O)cc1
Nucleic Acid [1]
  BPR: 0.025 mL/g
Nucleic Acid [2]
  BPR: 0.031 mL/g
[3]
  concentration at 4 h: 792 ng/mL
[4]
  concentration at 0.25 h: 18000 ng/mL
[5]
  concentration at 1 h: 6160 ng/mL
[6]
  concentration at 0.5 h: 950 ng/g
[7]
  concentration at 1 h: 20900 ng/mL
Nucleic Acid [8]
  BPR: 0.042 mL/g
[9]
  Cmax: 42100 ng/mL
[10]
  concentration at 4 h: 206 ng/mL
[11]
  concentration at 0.25 h: 1270 ng/g
[12]
  concentration at 2 h: 162 ng/g
[13]
  concentration at 2 h: 2240 ng/mL
[14]
  concentration at 0.083 h: 1160 ng/g
[15]
  concentration at 2 h: 64.9 ng/g
[16]
  concentration at 6 h: 130 ng/mL
[17]
  concentration at 0.5 h: 13700 ng/mL
[18]
  AUC(0-t): 50200 ng·h/mL
[19]
  concentration at 0.083 h: 982 ng/g
[20]
  MRT inf: 57 min
[21]
  Tmax: 15 min
[22]
  bioavailability: 108%
[23]
  concentration at 0.083 h: 31600 ng/mL
[24]
  concentration at 0.25 h: 42100 ng/mL
Nucleic Acid [25]
  BPR: 0.035 mL/g
[26]
  MRT inf: 49.8 min
[27]
  AUC(0-inf): 23300 ng·h/mL
Rattus norvegicus [28]
  inhibition: Active
Rattus norvegicus [29]
  inhibition: Active
[30]
  concentration at 8 h: 45.3 ng/mL
[31]
  concentration at 0.25 h: 759 ng/g
[32]
  AUC(0-t): 23300 ng·h/mL
[33]
  Tmax: 4.8 min
[34]
  Cmax: 31600 ng/mL
Nucleic Acid [35]
  BPR: 0.032 mL/g
[36]
  concentration at 1 h: 232 ng/g
Nucleic Acid [37]
  BPR: 0.03 mL/g
Nucleic Acid [38]
  BPR: 0.038 mL/g
[39]
  concentration at 0.5 h: 523 ng/g
[40]
  AUC(0-inf): 50200 ng·h/mL
[41]
  concentration at 4 h: 24.7 ng/g
[42]
  concentration at 8 h: 42.4 ng/mL
[43]
  concentration at 0.5 h: 28500 ng/mL
[44]
  concentration at 0.083 h: 41800 ng/mL
[45]
  concentration at 6 h: 102 ng/mL
